Among all 97,000 compounds or so, about 770 (0.79%) were called active.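 How the source made its calls: active means inhibition above the screen-wide mean plus 3 SD (cut at about 35% in these data); inactive means the rest.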 Shown is part of a subset that was picked to be rich in actives.
These compounds were tested against Protein Rev (Human immunodeficiency virus type 1 group M subtype B (isolate WMJ22)) (UniProt P05866) (assay: disruptors of Rev peptide-RRE RNA complex – biochemical, FRET, protein-RNA interaction, primary screen (AID 704;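 further: 0% = median DMSO wells and 100% = median Neomycin B control wells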)). Details: Rev peptide-RRE RNA binding, at 8 µM, hits give high values.
Protein Rev (Human immunodeficiency virus type 1 group M subtype B (isolate WMJ22)), sequence (P05866 whole entry, looked up): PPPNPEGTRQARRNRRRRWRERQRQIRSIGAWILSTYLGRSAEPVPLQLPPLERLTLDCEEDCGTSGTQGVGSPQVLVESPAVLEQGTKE
Summary of the method: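 Assay system: labelled RRE RNA duplex and labelled Rev peptide / Medium: HEPES pH 7.5 salt buffer with EDTA / Reagent: labelled Rev peptide / Schedule: 5 + 15 min at 25 °C / Signal: FRET, excitation 480 nm, emission 540 nm donor and 671 nm acceptor / Benchmarks: DMSO and neomycin B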

inhibition, inactive:
CCC(=O)N(Cc1ccccc1)c1ccccn1 7.11%
COCCCNCC(=O)Nc1sc(C)c(C)c1C(=O)OC 1.88%
COc1ccc(Nc2nc(=O)[nH]nc2C)cc1 4.41%
COCc1cc(C)nc2sc(C(=O)NC3CCCCC3)c(N)c12 12.8%
CCN(CC)c1ccc(NC(=O)c2ccc(Cl)nc2)cc1 -7.72%
CCc1nnc(NC(=O)c2cccs2)s1 7.76%
O=C1c2ccccc2C(=O)c2c1cccc2N1CCN(Cc2ccccc2)CC1 10.8%
CCCNC(=O)c1c(N)n(-c2ccc(S(N)(=O)=O)cc2)c2nc3ccccc3nc12 1.66%
Cc1ccc(NC(=O)Nc2ccc3oc(C)nc3c2)cc1 7.33%
O=c1c2ccccc2nc2n1C(CSc1ccc(Cl)cc1)CN2 (centres undefined) 6.92%
CC(=O)Nc1ccc(S(=O)(=O)N2CCN(C(=O)c3ccccc3F)CC2)cc1 4.25%
Clc1ccc2c(c1)C1=C(C(c3ccncc3)O2)C(c2ccc(Br)cc2)n2ncnc2N1 (centres undefined) -1.15%
O=C(O)c1ccccc1NC(=S)NC(NC(=O)c1ccccc1[N+](=O)[O-])C(Cl)(Cl)Cl (centres undefined) -3.09%
O=c1c2ccccc2c(-c2ccc(Br)cc2)nn1Cc1ccccc1 10.1%
CCOc1ccc(C(O)Cc2nc3ccccc3n2C)cc1 (centres undefined) -0.15%
Cc1ccc(C)c(NC(=O)C2Cc3ccccc3CN2C(=O)OCc2ccccc2)c1 (centres undefined) 15.4%
Cc1ccc(S(=O)(=O)Nc2nc3ccccc3nc2N2CCc3ccccc3C2)cc1 6.67%
O=C(C1=C(O)C(=O)N(Cc2ccccc2)C1c1cccnc1)c1ccco1 (centres undefined) 7.49%
COC(=O)C1=C(C)N=C2SC(C)C(=O)N2C1/C=C/c1ccccc1 (centres undefined) 4.63%
CS(=O)(=O)N1CCN(c2cccc(Cl)n2)CC1 3.87%
COc1cccc2c1OCC(C(=O)NCc1ccc(Cl)cc1Cl)=C2 10.5%
Cc1ccccc1N/N=C/c1ccc(N2CCOCC2)cc1 6.17%
COC(=O)c1sccc1-n1cccc1C(=O)C(=O)N1CCCCC1 4.4%
Fc1ccccc1/C=C1\CCCC2=C1Nc1ncnn1C2c1ccccc1F (centres undefined) 9.16%
COc1ccc(CNC(=O)c2c(C)cc(=O)oc2C)cc1OC 10.2%
CC(C)=C1SC(N2CCN(c3cccc(C)c3)CC2)=NC1=O 3.88%
CCN(CC)c1ccc2cc(C(=O)O)c(=O)oc2c1 11%
O=c1oc2cc(O)ccc2cc1-c1ccc(F)cc1 10.2%
CCOc1cc(/C=C2/N=C(c3ccc(C(C)(C)C)cc3)OC2=O)cc(Cl)c1OS(C)(=O)=O -2.97%
COc1ccc(-n2nc(C(=O)NCC(=O)Nc3cccc(C)n3)c3ccccc3c2=O)cc1 6.83%
CCOC(=O)c1c(C)oc2cc(Br)c(OCC(N)=O)cc12 -5.76%
CCOC(=O)c1cc(NC(=O)c2ccc(Cl)cc2)c(=O)oc1-c1ccccc1 10.3%
Clc1ccc(-n2nnnc2CN2CCCCC2)cc1Cl 1.19%
CC(=O)Nc1cccc(/C(C)=N/NC(=O)c2ccccc2Cl)c1 -0.39%
CCN(CC)c1ccc(/C=N/Nc2nc(C)cc(=O)[nH]2)cc1 15.3%
CCOC(=O)c1cc(C#N)c(N2CCCCC2)nc1-c1ccccc1 14.6%
COc1ccc(-n2nnnc2SCc2nc(N)nc(N3CCOCC3)n2)cc1 8.05%
CCN(CC)C(=O)CSc1nnc(C2CCCCC2)o1 -0.19%
O=C(CN1C(=O)NC2(CCCC2)C1=O)Nc1ccc(F)c(F)c1F 6.86%
CSc1nc(N(C)NC(=O)c2cccc(C)c2)c2ccccc2n1 3.84%
CCCCCCn1c(CN2CCCC(C)C2)nc2c1c(=O)n(C)c(=O)n2C (centres undefined) 7.64%
N#C/C(=C(/O)COc1cccc2ccccc12)c1nc2ccccc2[nH]1 8.41%
CN1OC(COC(=O)c2ccc(Cl)cc2)CC1c1ccccc1 (centres undefined) 7.44%
COc1cccc(/C=N/NC(=O)c2cccc([N+](=O)[O-])c2)c1OS(=O)(=O)c1ccc(C)cc1 11.5%
COc1ccc([N+](=O)[O-])cc1NC(=O)CCc1ccccc1 1.01%
O=C(Nc1ccc(-n2ccnc2P(=O)(O)c2ccccc2)cc1)c1ccccc1Br -0.76%
N#CCSc1nc2c(c(=O)n1Cc1ccccc1)C1(CCCC1)Cc1ccccc1-2 23.3%
CN1/C(=C\C(=O)c2oc3ccccc3c2N)C(C)(C)c2ccccc21 6.51%
CCCCCCNC(=O)CSc1nccn1Cc1ccccc1 1.79%
Cc1ccc(-c2nnc(-n3nnc4ccccc43)c3ccccc23)cc1 -4.36%
Cc1cccc(-c2nc3c(c(SCC(=O)N4CCOCC4)n2)CCCC3)c1 12.4%
Cc1nn(-c2ccccn2)c2c1C(c1ccncc1)C1=C(CC(C)(C)CC1=O)N2 (centres undefined) 12.1%
Cc1ccc(-c2noc(CSc3nnc(-c4ccncc4)n3-c3ccc(F)cc3)n2)cc1 1.43%
COC(=O)C1=C(C)Nc2ncnn2C1c1ccco1 (centres undefined) 3.56%
COc1ccc(-c2cc(C3CCN(c4ncccc4[N+](=O)[O-])CC3)[nH]n2)cc1 15.1%
COc1ccc(C2CC(c3ccc(C)cc3)Nc3nc(N)nn32)cc1 (centres undefined) 3.26%
O=C(c1cc2c(s1)CCC2)N1CCN(c2ccccc2)CC1 -4.48%
COc1cccc(OC)c1C(=O)Nc1ccc(N2CCCCC2)cc1 4.3%
COC(=O)C1=C(C)OC(N)=C(C#N)C1c1cc(OC)ccc1OC (centres undefined) 9.18%
CCOC(=O)N1CCN(c2c(NCCCN3CCCC(C)C3)c(=O)c2=O)CC1 (centres undefined) 1.25%
CN(C)CCNC(=O)Nc1cccc(Cl)c1Cl 2.97%
CC(C)C[C@@H](N)c1nnc(SCC(=O)c2ccc(Cl)cc2)o1 6.78%
COC(=O)/C(NC(C)=O)=C(\C)c1ccc(Cl)cc1 1.2%
N#CC1=C(N)C(C#N)(C#N)[C@H](c2ccsc2)[C@H]2COCC=C12 35.5%
Cc1ccc(Sc2cc(N3CCOCC3)nc(-c3ccccc3)n2)cc1 12.8%

inhibition, active:
CCc1ccc2nc3sc(C(=O)Nc4nnc(CC)s4)c(N)c3cc2c1 89.2% [fluorescence artefact?]
Cc1c(-c2ccccc2)cn2c1-c1ccc(C)n1CC2 47.1%
CCOC(=O)c1[nH]c2ccccc2c1N=C(C)N(CC)CC 65%
CS(=O)(=O)c1ccc2c(c1)SC1=NC(=O)/C(=C/c3ccco3)C(=N)N12 36.1%
Cc1ccc(S(=O)(=O)C(C#N)c2nc3ccccc3nc2N2CCCC2)cc1C (centres undefined) 80% [fluorescence artefact?]
CCN1CC=C2C(C#N)=C(N)C(C#N)(C#N)[C@H](c3ccoc3)[C@H]2C1 61.7%
CN(c1ccccc1)c1ccc(/C=c2\s/c(=C(/C#N)C(=O)C(C)(C)C)n(Cc3ccco3)c2=O)cc1 117% [fluorescence artefact?]
CCOC(=O)c1cc2n(c1N)-c1ccccc1C2=O 107% [fluorescence artefact?]
Cc1cccc(COc2ccccc2/C=N/Nc2ccc([N+](=O)[O-])cc2)c1 64%
CCCCCCc1cc2cc(-c3nnc(-c4cccc(OC)c4)o3)c(=O)oc2cc1O 126% [fluorescence artefact?]
CCCn1c(O)c(CN2CCCC(C)C2)c(C)c(C#N)c1=O (centres undefined) 42.6%
O=C(C1=C(O)C(=O)N(c2ncccn2)C1c1cccs1)c1ccco1 (centres undefined) 46.5%
CN(C)CCCn1c(N)c(C#N)c2nc(C#N)c(C#N)nc21 44.4%
Cc1cccn2c(=O)c(/C=C3\SC(=S)N(CC(C)C)C3=O)c(NCCCOC(C)C)nc12 73.4%

From PubChem BioAssay AID704 (The Scripps Research Institute Molecular Screening Center, 2007)
